# According to ChEMBL document CHEMBL1145295, “Synthesis and biological evaluation of 5-arylamino-6-chloro-1H-indazole-4,7-diones as inhibitors of protein kinase B/Akt” (Bioorg Med Chem Lett, 2006):
# Active and inactive are the calls of the source. The rule behind the calls is not given here.
# What was measured:
# [1] = biological target: RAC-alpha serine/threonine-protein kinase (Homo sapiens, UniProt P31749); test: Inhibition of Akt1 activity assessed as decrease in GSK3 phosphorylation; assay type: functional
# Outline: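 Akt1 enzyme (10 U/µL) preincubated 10 min at 37 °C with compound in DMSO in HEPES 20 mM, NaCl 14.3 mM, EDTA 1 mM, DTT 2 mM. Then 3 µL of 2 mM ATP and GSK3 fusion protein added, 30 min at 37 °C. Stopped at 70 °C for 5 min. Phospho-GSK3 detected by SDS-PAGE/Western or dot blot with anti-phospho (Ser21/9) antibody, ECL and densitometry.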
# [2] = Cytotoxicity against human KATO3 cells by MTT assay; assay type: functional, cell-based
# Outline: (§1)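 MTT colorimetric cytotoxicity assay following NCI protocols. Cells grown in DMEM with 10% heat-inactivated FBS at 37 °C, 5% CO₂.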
# [3] = test system: HepG2; test: Cytotoxicity against human HepG2 cells by MTT assay; assay type: functional, cell-based; outline: as §1
# [4] = test system: PC-3; test: Cytotoxicity against human PC3 cells by MTT assay; assay type: functional, cell-based; outline: as §1
# [5] = biological target: T1, Serine/threonine-protein kinase AKT (Homo sapiens) (UniProt P31751+Q9Y243+P31749); test: Inhibition of GSK3-alpha phosphorylation in PC3 cells at 10 uM upto 5 hrs; assay type: functional, cell-based; settings: PC-3, TDE = time-dependent effect
# Outline: (§2)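 PC-3 cells (2×10⁶) cultured one day in DMEM/10% FBS, then exposed to 10 µM compound for up to 5 h. Lysates (70 µg) resolved on 12% gel. Western blot with anti-phospho-GSK3α/β (Ser21/9), anti-phospho-Akt (Ser473), anti-Akt and anti-GSK3β antibodies, ECL and densitometry. Values are relative to DMSO treatment.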
# [6] = biological target: T1, Serine/threonine-protein kinase AKT (Homo sapiens); test: Inhibition of GSK3-beta phosphorylation in PC3 cells at 10 uM upto 5 hrs; assay type: functional, cell-based; settings: PC-3, TDE = time-dependent effect; outline: as §2
# [7] = test system: PC-3; test: Inhibition of Akt1 phosphorylation in PC3 cells at 10 uM upto 5 hrs; assay type: functional, cell-based; settings: Homo sapiens; outline: as §2
# [8] = test system: PC-3; test: Antitumor activity against human PC3 cell xenografted in nude mouse at 5 mg/kg/day after 16 days; assay type: functional
# Outline: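 Male nude mice, 4 weeks old, inoculated sc in the flank with PC-3 cells (10⁶ cells/site). At 200 mm³ tumors, randomized into groups (n = 6). Dosed iv daily for 16 days in cremophor vehicle (ethanol 7%, cremophor 7%, water). Tumors measured twice weekly by caliper, volume = length·width²/2. Inhibition is relative to vehicle at day 16.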
# T1 sequence (P31749 whole entry, looked up): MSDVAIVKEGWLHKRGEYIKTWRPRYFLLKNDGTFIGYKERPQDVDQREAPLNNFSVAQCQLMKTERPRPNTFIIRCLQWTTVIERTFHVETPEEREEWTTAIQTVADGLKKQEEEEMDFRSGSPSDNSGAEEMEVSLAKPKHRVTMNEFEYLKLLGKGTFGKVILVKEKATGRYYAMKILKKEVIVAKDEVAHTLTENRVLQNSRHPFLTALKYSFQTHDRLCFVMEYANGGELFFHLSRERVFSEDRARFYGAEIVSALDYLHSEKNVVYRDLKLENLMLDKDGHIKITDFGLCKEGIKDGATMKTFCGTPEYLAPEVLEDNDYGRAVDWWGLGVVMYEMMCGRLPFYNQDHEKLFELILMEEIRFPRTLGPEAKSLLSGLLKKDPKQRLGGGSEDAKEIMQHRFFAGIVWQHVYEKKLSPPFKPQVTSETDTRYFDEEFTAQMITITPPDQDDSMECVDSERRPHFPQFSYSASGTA
# T1 sequence (P31751 whole entry, looked up): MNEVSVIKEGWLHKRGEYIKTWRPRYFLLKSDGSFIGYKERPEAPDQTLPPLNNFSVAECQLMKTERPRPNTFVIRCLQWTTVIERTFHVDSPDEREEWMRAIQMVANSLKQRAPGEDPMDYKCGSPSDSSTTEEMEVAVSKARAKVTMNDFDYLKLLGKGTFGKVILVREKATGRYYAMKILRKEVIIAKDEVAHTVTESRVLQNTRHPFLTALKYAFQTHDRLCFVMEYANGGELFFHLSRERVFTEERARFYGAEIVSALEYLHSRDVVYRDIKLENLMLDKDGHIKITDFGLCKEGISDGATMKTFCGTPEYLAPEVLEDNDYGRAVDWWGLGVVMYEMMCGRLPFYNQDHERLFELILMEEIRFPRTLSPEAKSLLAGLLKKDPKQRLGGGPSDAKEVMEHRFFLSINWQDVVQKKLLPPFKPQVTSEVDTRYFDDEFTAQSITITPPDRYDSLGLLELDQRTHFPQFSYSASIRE
# T1 sequence (Q9Y243 whole entry, looked up): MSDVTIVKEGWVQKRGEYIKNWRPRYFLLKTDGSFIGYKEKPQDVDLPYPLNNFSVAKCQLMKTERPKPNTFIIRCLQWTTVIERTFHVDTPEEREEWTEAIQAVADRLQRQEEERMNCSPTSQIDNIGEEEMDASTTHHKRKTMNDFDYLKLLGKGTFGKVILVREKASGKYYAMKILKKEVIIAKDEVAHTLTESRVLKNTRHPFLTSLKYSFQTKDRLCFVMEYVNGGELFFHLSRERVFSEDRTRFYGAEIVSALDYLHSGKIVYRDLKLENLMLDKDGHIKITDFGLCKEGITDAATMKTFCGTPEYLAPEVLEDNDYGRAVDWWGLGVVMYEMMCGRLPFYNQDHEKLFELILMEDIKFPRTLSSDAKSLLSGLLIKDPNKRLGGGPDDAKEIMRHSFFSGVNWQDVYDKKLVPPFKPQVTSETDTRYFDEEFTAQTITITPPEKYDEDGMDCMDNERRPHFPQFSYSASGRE
# Chain of RAC-alpha serine/threonine-protein kinase (P31749 whole entry, the tested form may be a part): as the sequence (P31749 whole entry, looked up) above
IC50 [1] [µM],inhibition [5],inhibition [6],Structure (SMILES),IC50 [2] [µM],IC50 [3] [µM],IC50 [4] [µM],Activity [7],Activity [8] [%]
12.3,,,O=C1C(Sc2ccc(Cl)c(Cl)c2)=C(Cl)C(=O)c2[nH]ncc21,> 100,88.7,,,
> 50,,,Cc1cc(C)cc(SC2=C(Cl)C(=O)c3[nH]ncc3C2=O)c1,> 100,> 100,,,
> 50,,,O=C1C(Nc2cc(F)cc(F)c2)=C(Cl)C(=O)c2[nH]ncc21,75.8,37.6,,,
11.8,tde,tde,O=C1C(Nc2cccc(F)c2)=C(Cl)C(=O)c2[nH]ncc21,3.9,8.9,6.3,Active,
4.9,,,CCOc1ccc(NC2=C(Cl)C(=O)c3[nH]ncc3C2=O)cc1,9.7,11.2,,,
12.4,tde,tde,O=C1C(Nc2ccc(C(F)(F)F)cc2)=C(Cl)C(=O)c2[nH]ncc21,13.8,9.2,13.7,Active,27.1
> 50,,,O=C1C(Nc2ccc(F)cc2)=C(Cl)C(=O)c2[nH]ncc21,61.4,37.2,,,
13.9,,,O=C1C(Nc2cccc(Br)c2)=C(Cl)C(=O)c2[nH]ncc21,8.9,6.1,,,
16,,,O=C1C(Nc2ccc(F)cc2F)=C(Cl)C(=O)c2[nH]ncc21,9.9,2,,,
15.8,,,O=C1C(Nc2ccccc2F)=C(Cl)C(=O)c2[nH]ncc21,20.2,15.8,,,
> 50,,,Nc1ccc(N)c2[nH]ncc12,> 100,> 100,,,
